The source of these data is PMC12243159 (RSC Medicinal Chemistry, 2025).

What all share (assay type): biochemical
Assay [1] has as its target hCA I (Homo sapiens, UniProt P00915). Kind of assay: stopped-flow CO2 hydration assay, hCA I. Put shortly:
(§1)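 Recombinant in-house enzyme, preincubated 15 min at room temperature with inhibitor. Inhibitor stock was 0.1 mM in water, diluted down to 0.01 nM. CO₂ (1.7–17 mM) hydration was followed by stopped-flow with 0.2 mM phenol red at 557 nm, in 20 mM HEPES pH 7.5 with 20 mM Na₂SO₄, over 10–100 s. Initial rates came from six traces and were corrected for the uncatalysed rate. Ki was obtained by non-linear least squares, mean of ≥3 measurements.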

For assay [2], the target named is hCA IX (Homo sapiens, UniProt Q16790). Briefly: stopped-flow CO2 hydration assay, hCA IX. The conditions noted are these: for SI I/IX: ratio of KI hCA I to KI hCA IX; for SI II/IX: ratio of KI hCA II to KI hCA IX.
Assay [3] has as its target hCA XII (Homo sapiens, UniProt O43570). Briefly: stopped-flow CO2 hydration assay, hCA XII. The conditions noted are these: for Ki: KI hCA XII; for SI I/XII: ratio of KI hCA I to KI hCA XII; for SI II/XII: ratio of KI hCA II to KI hCA XII.
Assay [4] addresses hCA II (Homo sapiens, UniProt P00918). Briefly: stopped-flow CO2 hydration assay, hCA II. Put shortly:
as §1

hCA I, sequence (P00915 whole entry): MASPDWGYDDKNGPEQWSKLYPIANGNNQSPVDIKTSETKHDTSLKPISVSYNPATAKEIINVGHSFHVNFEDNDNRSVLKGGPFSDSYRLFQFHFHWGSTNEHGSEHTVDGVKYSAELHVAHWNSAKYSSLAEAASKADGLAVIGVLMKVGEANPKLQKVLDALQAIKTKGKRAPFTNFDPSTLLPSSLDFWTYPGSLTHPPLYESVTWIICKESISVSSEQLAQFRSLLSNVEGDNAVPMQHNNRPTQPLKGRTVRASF
hCA XII, sequence (O43570 25-354): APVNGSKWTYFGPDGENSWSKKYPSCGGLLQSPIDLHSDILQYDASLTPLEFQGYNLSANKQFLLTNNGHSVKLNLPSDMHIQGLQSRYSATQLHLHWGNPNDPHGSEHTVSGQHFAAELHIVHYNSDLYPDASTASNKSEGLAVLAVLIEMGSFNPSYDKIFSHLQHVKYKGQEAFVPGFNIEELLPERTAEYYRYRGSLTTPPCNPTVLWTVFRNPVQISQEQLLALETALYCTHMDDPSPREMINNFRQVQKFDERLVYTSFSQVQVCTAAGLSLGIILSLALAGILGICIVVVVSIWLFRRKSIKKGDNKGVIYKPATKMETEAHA

The Ki is a dissociation constant, usually derived from enzyme kinetics or from competition with a known ligand. Lower therefore signals higher affinity. As to `COCCOc1cc2ncnc(Nc3cccc(-c4cn(CCOCCOCCOCCOCCOCCC(=O)NCCOc5ccc6oc(=O)ccc6c5)nn4)c3)c2cc1OCCOC` [compound 11, 1-(4-(3-((6,7-Bis(2-methoxyethoxy)quinazoline-4-yl)amino)phenyl)-1H-1,2,3-triazol-1-yl)-N-(2-((2-oxo-2H-chromen-6-yl)oxy)ethyl)-3,6,9,12,15-pentaoxaoctadecan-18-amide], the Ki in assay [1] came to 70100 nM. For the same compound, in assay [2], the Ki was found to be 4680 nM, the “SI I/IX” value is listed as 15.0 and the “SI II/IX” value was 7.21. Besides, in assay [3] (stopped-flow hydration assay), the “KI hCA XII” value is listed as “no activity”. This compound gave a Ki in assay [4] of 33700 nM.
Consider `COCCOc1cc2ncnc(Nc3cccc(-c4cn(CCOCCOCCOCCNC(=S)NCCc5ccc(S(N)(=O)=O)cc5)nn4)c3)c2cc1OCCOC` [compound 8d, 4-(16-(4-(3-((6,7-Bis(2-methoxyethoxy)quinazolin-4-yl)amino)phenyl)-1H-1,2,3-triazol-1-yl)-4-thioxo-8,11,14-trioxa-3,5-diazahexadecyl)benzenesulfonamide], for which the Ki in assay [1] was 923 nM; in assay [2], 28 nM; in assay [3] (stopped-flow hydration assay) it was 6.49 nM; in assay [4] it was 106 nM. Further, the “SI I/IX” value in assay [2] is 32.6. Further, the “SI II/IX” value in assay [2] was 3.73. Besides, the “SI I/XII” value in assay [3] turned out to be 142. For the same compound, the “SI II/XII” value in assay [3] was determined as 16.3.
For `COCCOc1cc2ncnc(Nc3cccc(-c4cn(CCOCCOCCOCCOCCOCCNC(=O)Nc5ccc6oc(=O)ccc6c5)nn4)c3)c2cc1OCCOC` [compound 13, 1-(17-(4-(3-((6,7-Bis(2-methoxyethoxy)quinazolin-4-yl)amino)phenyl)-1H-1,2,3-triazol-1-yl)-3,6,9,12,15-pentaoxaheptadecyl)-3-(2-oxo-2H-chromen-6-yl)urea], the Ki in assay [1] was 28300 nM; in assay [2] it was 242 nM; in assay [3] (stopped-flow hydration assay), 8060 nM; in assay [4] it was 11400 nM. In addition, the “SI I/IX” value in assay [2] was 117. In addition, the “SI II/IX” value in assay [2] is given as 46.9. For the same compound, the “SI I/XII” value in assay [3] is reported as 3.51. Moreover, the “SI II/XII” value in assay [3] is listed as 1.41.
In turn, `COCCOc1cc2ncnc(Nc3cccc(-c4cn(CCOCCOCCOCCNC(=S)Nc5ccc(S(N)(=O)=O)cc5)nn4)c3)c2cc1OCCOC` [compound 8b, 4-(3-(2-(2-(2-(2-(4-(3-((6,7-Bis(2-methoxyethoxy)quinazolin-4-yl)amino)phenyl)-1H-1,2,3-triazol-1-yl)ethoxy)ethoxy)ethoxy)ethyl)thioureido)benzenesulfonamide] displayed a Ki in assay [1] of 3140 nM. In addition, in assay [2], the Ki worked out at 112 nM, the “SI I/IX” value is on record as 28 and the “SI II/IX” value came to 1.2. Moreover, the Ki in assay [3] (stopped-flow hydration assay) was determined as 5.33 nM. In addition, in assay [3], the “SI I/XII” value came to 590 and the “SI II/XII” value is 25.4. The Ki in assay [4] was 135 nM.
For the compound `COCCOc1cc2ncnc(Nc3cccc(-c4cn(CCOCCOCCOCCOCCOCCC(=O)NCc5ccc(S(N)(=O)=O)cc5)nn4)c3)c2cc1OCCOC` [compound 10a, 1-(4-(3-((6,7-Bis(2-methoxyethoxy)quinazolin-4-yl)amino)phenyl)-1H-1,2,3-triazol-1-yl)-N-(4-sulfamoylbenzyl)-3,6,9,12,15-pentaoxaoctadecan-18-amide], in assay [1], the affinity, expressed as Ki, was 903 nM. In assay [2], the Ki amounted to 4160 nM, the “SI I/IX” value was 0.22 and the “SI II/IX” value is recorded as 0.06. The same compound had a Ki in assay [3] (stopped-flow hydration assay) of 3300 nM. In assay [3], the “SI I/XII” value is reported as 0.27 and the “SI II/XII” value is 0.08. Further, the affinity in assay [4] corresponds to a Ki of 253 nM.
For `COCCOc1cc2ncnc(Nc3cccc(-c4cn(CCOCCOCCOCCNC(=S)Nc5ccc(S(N)(=O)=O)c(C)c5Br)nn4)c3)c2cc1OCCOC` [compound 9, 4-(3-(2-(2-(2-(2-(4-(3-((6,7-Bis(2-methoxyethoxy)quinazolin-4-yl)amino)phenyl)-1H-1,2,3-triazol-1-yl)ethoxy)ethoxy)ethoxy)ethyl)thioureido)-3-bromo-2-methylbenzenesulfonamide], the affinity in assay [1] corresponds to a Ki of 4910 nM. In assay [2], affinity was put at a Ki of 1340 nM, the “SI I/IX” value is 3.65 and the “SI II/IX” value came out at 0.39. Besides, the Ki in assay [3] (stopped-flow hydration assay) turned out to be 69.8 nM. Moreover, in assay [3], the “SI I/XII” value is recorded as 70.3 and the “SI II/XII” value amounted to 7.61. The compound further registered a Ki in assay [4] of 531 nM.
As for `COCCOc1cc2ncnc(Nc3cccc(-c4cn(CCOCCOCCOCCOCCOCCNC(=S)NCCc5ccc(S(N)(=O)=O)cc5)nn4)c3)c2cc1OCCOC` [compound 14d, 4-(22-(4-(3-((6,7-Bis(2-methoxyethoxy)quinazolin-4-yl)amino)phenyl)-1H-1,2,3-triazol-1-yl)-4-thioxo-8,11,14,17,20-pentaoxa-3,5-diazadocosyl)benzenesulfonamide], affinity in assay [1] was put at a Ki of 957 nM. In assay [2], affinity was put at a Ki of 1880 nM, the “SI I/IX” value is given as 0.51 and the “SI II/IX” value is recorded as 17.4. Besides, the Ki in assay [3] (stopped-flow hydration assay) amounted to 95.2 nM. In assay [3], the “SI I/XII” value is listed as 10.0 and the “SI II/XII” value amounted to 344. This compound also had an inhibition constant Ki in assay [4] of 32700 nM.
Compound `COCCOc1cc2ncnc(Nc3cccc(-c4cn(CCOCCOCCOCCOCCOCCNC(=O)NCc5ccc(S(N)(=O)=O)cc5)nn4)c3)c2cc1OCCOC` [compound 12c, 4-(21-(4-(3-((6,7-Bis(2-methoxyethoxy)quinazoline-4-yl)amino)phenyl)-1H-1,2,3-triazol-1-yl)-3-oxo-7,10,13,16,19-pentaoxa-2,4-diazahenicosyl)benzenesulfonamide] registered a Ki in assay [1] of 160 nM. Further, in assay [2], the inhibition constant (Ki) turned out to be 387 nM, the “SI I/IX” value worked out at 0.41 and the “SI II/IX” value turned out to be 0.002. The compound further registered a Ki in assay [3] (stopped-flow hydration assay) of 940 nM. For the same compound, in assay [3], the “SI I/XII” value worked out at 0.17 and the “SI II/XII” value turned out to be 0.0008. Also, in assay [4], the Ki came out at 0.8 nM.
In the case of `COCCOc1cc2ncnc(Nc3cccc(-c4cn(CCOCCOCCOCCNC(=O)Nc5cccc(S(N)(=O)=O)c5)nn4)c3)c2cc1OCCOC` [compound 7a, 3-(3-(2-(2-(2-(2-(4-(3-((6,7-Bis(2-methoxyethoxy)quinazolin-4-yl)amino)phenyl)-1H-1,2,3-triazol-1-yl)ethoxy)ethoxy)ethoxy)ethyl)ureido)benzenesulfonamide], the Ki was 46500 nM in assay [1], 285 nM in assay [2], 58.9 nM in assay [3] (stopped-flow hydration assay) and 723 nM in assay [4]. Also, the “SI I/IX” value in assay [2] was determined as 164. Also, the “SI II/IX” value in assay [2] is 2.54. Further, the “SI I/XII” value in assay [3] is reported as 790. In addition, the “SI II/XII” value in assay [3] came to 12.3.
For the compound `COCCOc1cc2ncnc(Nc3cccc(-c4cn(CCOCCOCCOCCOCCOCCNC(=O)Nc5ccc(S(N)(=O)=O)cc5)nn4)c3)c2cc1OCCOC` [compound 12b, 4-(3-(17-(4-(3-((6,7-Bis(2-methoxyethoxy)quinazolin-4-yl)amino)phenyl)-1H-1,2,3-triazol-1-yl)-3,6,9,12,15-pentaoxaheptadecyl)ureido)benzenesulfonamide], the Ki in assay [1] is 24800 nM. Moreover, in assay [2], the affinity corresponds to a Ki of 5620 nM, the “SI I/IX” value amounted to 4.41 and the “SI II/IX” value was found to be 0.02. Moreover, the Ki in assay [3] (stopped-flow hydration assay) is 75.3 nM. For the same compound, in assay [3], the “SI I/XII” value amounted to 329 and the “SI II/XII” value is on record as 1.21. This compound also showed a Ki in assay [4] of 90.8 nM.
